According to ChEMBL document CHEMBL4257519, “Generation of a long-acting fusion inhibitor against HIV-1” (Medchemcomm, 2018):
Where a SMILES comes first, the peptide text is derived from it. Bridges are numbered along the chain shown (N, C = ends). [ ]: non-standard residue; d: D form. S5 = C=CCCC[C@](C)(N)C(=O)O

Columns and labels:
[1] = system: Human immunodeficiency virus 1; assay: Antiviral activity against HIV1 subtype B' CNE6 pseudovirus assessed as inhibition of viral infection in Ghost (3)X4/R5 cells after 48 hrs by Bright-Glo luciferase reporter gene assay; format: functional, organism-based; settings: Human immunodeficiency virus 1, subtype B' CNE6, 48 h
Outline: (§1)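 Single-round env-pseudotyped luciferase reporter viruses were made in HEK293T cells with the pNL4-3.Luc.R-E backbone. Ghost(3)X4/R5 target cells (CD4, CXCR4, CCR5) were grown in DMEM with 10% heat-inactivated FBS at 37 °C, 5% CO2. Peptides in 3-fold dilutions were preincubated with 100 TCID50 of virus for 1 h at room temperature. The mixture was added at 10^4 cells/well for 48 h at 37 °C. IC50 came from a variable-slope dose-response fit of luciferase reduction versus controls.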

[2] = system: Human immunodeficiency virus 1; assay: Antiviral activity against HIV1 subtype B' CNE11 pseudovirus assessed as inhibition of viral infection in Ghost (3)X4/R5 cells after 48 hrs by Bright-Glo luciferase reporter gene assay; format: functional, organism-based; settings: Human immunodeficiency virus 1, subtype B' CNE11, 48 h; outline: as §1
[3] = system: Human immunodeficiency virus 1; assay: Antiviral activity against HIV1 subtype BC CNE15 pseudovirus assessed as inhibition of viral infection in Ghost (3)X4/R5 cells after 48 hrs by Bright-Glo luciferase reporter gene assay; format: functional, organism-based; settings: Human immunodeficiency virus 1, subtype BC CNE15, 48 h; outline: as §1
[4] = system: Human immunodeficiency virus 1; assay: Antiviral activity against HIV1 subtype BC CNE30 pseudovirus assessed as inhibition of viral infection in Ghost (3)X4/R5 cells after 48 hrs by Bright-Glo luciferase reporter gene assay; format: functional, organism-based; settings: Human immunodeficiency virus 1, subtype BC CNE30, 48 h; outline: as §1
[5] = system: Human immunodeficiency virus 1; assay: Antiviral activity against HIV1 subtype CRF01_AE CNE5 pseudovirus assessed as inhibition of viral infection in Ghost (3)X4/R5 cells after 48 hrs by Bright-Glo luciferase reporter gene assay; format: functional, organism-based, HIV-1 CRF01_AE; settings: Human immunodeficiency virus 1, CNE5, 48 h; outline: as §1
[6] = system: Human immunodeficiency virus 1; assay: Antiviral activity against HIV1 subtype CRF01_AE CNE55 pseudovirus assessed as inhibition of viral infection in Ghost (3)X4/R5 cells after 48 hrs by Bright-Glo luciferase reporter gene assay; format: functional, organism-based, HIV-1 CRF01_AE; settings: Human immunodeficiency virus 1, CNE55, 48 h; outline: as §1
[7] = system: Human immunodeficiency virus 1; assay: Antiviral activity against HIV-1 subtype B SF162 pseudovirus assessed as inhibition of viral infection in Ghost (3)X4/R5 cells after 48 hrs by Bright-Glo luciferase reporter gene assay; format: functional, organism-based; settings: Human immunodeficiency virus 1, SF162 ISOLATE; outline: as §1
[8] = system: Human immunodeficiency virus 1; assay: Antiviral activity against HIV-1 subtype B JRFL pseudovirus assessed as inhibition of viral infection in Ghost (3)X4/R5 cells after 48 hrs by Bright-Glo luciferase reporter gene assay; format: functional, organism-based, HIV-1 group M; settings: Human immunodeficiency virus 1, JRFL; outline: as §1
[9] = system: Human immunodeficiency virus 1; assay: Antiviral activity against HIV-1 subtype B HXB2 pseudovirus assessed as inhibition of viral infection in Ghost (3)X4/R5 cells after 48 hrs by Bright-Glo luciferase reporter gene assay; format: functional, organism-based; settings: Human immunodeficiency virus 1, M:B_HXB2R; outline: as §1
chymotrypsin = assay: Drug metabolism assessed as chymotrypsin (unknown origin)-mediated compound degradation by measuring compound half life at 25 uM by HPLC analysis; format: ADME, Homo sapiens
Outline: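 Peptide stock was 1 mM in DMSO, diluted into 50 mM PBS pH 7.4 containing chymotrypsin (0.5 ng/μL) and 50 mM CaCl2. Digestion ran at 30 °C. Remaining peptide was monitored by reversed-phase HPLC on a C4 column at 1.0 mL/min, acetonitrile/water with 0.1% TFA.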

[10] = system: Human immunodeficiency virus 1; assay: Resistance index, ratio of IC50 for inhibition of gp41 D36G mutant-mediated T20-resistant HIV1 NL4-3 viral infection in Ghost (3)X4/R5 cells to IC50 for inhibition of gp41-mediated HIV1 NL4-3 infection in Ghost (3)X4/R5 cells; format: cell-based
[11] = system: Human immunodeficiency virus 1; assay: Resistance index, ratio of IC50 for inhibition of gp41 I37T mutant-mediated T20-resistant HIV1 NL4-3 viral infection in Ghost (3)X4/R5 cells to IC50 for inhibition of gp41-mediated HIV1 NL4-3 infection in Ghost (3)X4/R5 cells; format: cell-based
[12] = system: Human immunodeficiency virus 1; assay: Resistance index, ratio of IC50 for inhibition of gp41 V38M mutant-mediated T20-resistant HIV1 NL4-3 viral infection in Ghost (3)X4/R5 cells to IC50 for inhibition of gp41-mediated HIV1 NL4-3 infection in Ghost (3)X4/R5 cells; format: cell-based
[13] = system: Human immunodeficiency virus 1; assay: Resistance index, ratio of IC50 for inhibition of gp41 Q40H mutant-mediated T20-resistant HIV1 NL4-3 viral infection in Ghost (3)X4/R5 cells to IC50 for inhibition of gp41-mediated HIV1 NL4-3 infection in Ghost (3)X4/R5 cells; format: cell-based
[14] = system: Human immunodeficiency virus 1; assay: Resistance index, ratio of IC50 for inhibition of gp41 N43K mutant-mediated T20-resistant HIV1 NL4-3 viral infection in Ghost (3)X4/R5 cells to IC50 for inhibition of gp41-mediated HIV1 NL4-3 infection in Ghost (3)X4/R5 cells; format: cell-based
[15] = system: Human immunodeficiency virus 1; assay: Resistance index, ratio of IC50 for inhibition of gp41 I37T/N43K double mutant-mediated T20-resistant HIV1 NL4-3 viral infection in Ghost (3)X4/R5 cells to IC50 for inhibition of gp41-mediated HIV1 NL4-3 infection in Ghost (3)X4/R5 cells; format: cell-based
[16] = system: Human immunodeficiency virus 1; assay: Resistance index, ratio of IC50 for inhibition of gp41 G36S/V38M double mutant-mediated T20-resistant HIV1 NL4-3 viral infection in Ghost (3)X4/R5 cells to IC50 for inhibition of gp41-mediated HIV1 NL4-3 infection in Ghost (3)X4/R5 cells; format: cell-based
[17] = system: Human immunodeficiency virus 1; assay: Resistance index, ratio of IC50 for inhibition of gp41 V38A/N42T double mutant-mediated T20-resistant HIV1 NL4-3 viral infection in Ghost (3)X4/R5 cells to IC50 for inhibition of gp41-mediated HIV1 NL4-3 infection in Ghost (3)X4/R5 cells; format: cell-based
[18] = system: Human immunodeficiency virus 1; assay: Resistance index, ratio of IC50 for inhibition of gp41 V38A mutant-mediated T20-resistant HIV1 NL4-3 viral infection in Ghost (3)X4/R5 cells to IC50 for inhibition of gp41-mediated HIV1 NL4-3 infection in Ghost (3)X4/R5 cells; format: cell-based

| Compound | IC50 [1] [nM] | IC50 [2] [nM] | IC50 [3] [nM] | IC50 [4] [nM] | IC50 [5] [nM] | IC50 [6] [nM] | IC50 [7] [nM] | IC50 [8] [nM] | IC50 [9] [nM] | half-life at 25 µM (chymotrypsin) [h] | Ratio IC50 [10] | Ratio IC50 [11] | Ratio IC50 [12] | Ratio IC50 [13] | Ratio IC50 [14] | Ratio IC50 [15] | Ratio IC50 [16] | Ratio IC50 [17] | Ratio IC50 [18] |
| --- | --- | --- | --- | --- | --- | --- | --- | --- | --- | --- | --- | --- | --- | --- | --- | --- | --- | --- | --- |
| CC[C@H](C)[C@H](NC(=O)[C@H](CCCCN)NC(=O)[C@H](CCCCN)NC(=O)[C@H](CC(=O)O)NC(=O)[C@H](Cc1c[nH]c2ccccc12)NC(=O)[C@H](CCC(=O)O)NC(=O)[C@H](CCC(=O)O)NC(=O)[C@H](Cc1c[nH]c2ccccc12)NC(=O)[C@@H](NC(=O)[C@H](CCSC)NC(C)=O)[C@@H](C)O)C(=O)N[C@@H](CCC(=O)O)C(=O)N[C@@H](CCC(=O)O)C(=O)N[C@@H](Cc1ccc(O)cc1)C(=O)N[C@H](C(=O)N[C@@]1(C)CCC/C=C\CCC[C@@](C)(C(=O)N[C@@H](CC(C)C)C(=O)N[C@H](C(=O)N[C@@H](CCCCN)C(=O)N[C@@H](CCCCN)C(=O)N[C@@H](CO)C(N)=O)[C@@H](C)CC)NC(=O)[C@H](CCC(=O)O)NC(=O)[C@H]([C@@H](C)CC)NC(=O)[C@H](CCCCN)NC1=O)[C@@H](C)O (Ac-MTWEEWDKKIEEYT[S5]KIE[S5]LIKKS-NH2; staple (Z) 15-19) | 10.4 | 8.8 | 14 | 71.7 | 27.7 | 82.3 | 14.4 | 8.7 | 0.5 | 8.25 | – | – | – | – | – | – | – | – | – |
| CC[C@H](C)[C@H](NC(=O)[C@H](CC(C)C)NC(=O)[C@H](CCC(=O)O)NC(=O)[C@H](CCC(=O)O)NC(=O)[C@@H](NC(=O)[C@H](CCCCN)NC(=O)[C@H](CCCCN)NC(=O)[C@@H](NC(=O)[C@H](Cc1ccc(O)cc1)NC(=O)[C@]1(C)CCC/C=C\CCC[C@](C)(NC(=O)[C@H](CC(=O)O)NC(=O)[C@H](Cc2c[nH]c3ccccc23)NC(=O)[C@H](CCC(=O)O)NC(=O)[C@H](CCC(=O)O)NC(=O)[C@H](Cc2c[nH]c3ccccc23)NC(=O)[C@@H](NC(=O)[C@H](CCSC)NC(C)=O)[C@@H](C)O)C(=O)N[C@@H](CCCCN)C(=O)N[C@@H]([C@@H](C)CC)C(=O)N[C@@H](CCC(=O)O)C(=O)N1)[C@@H](C)O)[C@@H](C)CC)C(=O)N[C@@H](CCCCN)C(=O)N[C@@H](CCCCN)C(=O)N[C@@H](CO)C(N)=O (Ac-MTWEEWD[S5]KIE[S5]YTKKIEELIKKS-NH2; staple (Z) 8-12) | 12.5 | 7.2 | 3.3 | 16.2 | 6.8 | 20.3 | 3.3 | 8.6 | 0.4 | 11.8 | – | – | – | – | – | – | – | – | – |
| CC[C@H](C)[C@H](NC(=O)[C@H](CC(C)C)NC(=O)[C@]1(C)CCC/C=C\CCC[C@](C)(NC(=O)[C@@H](NC(=O)[C@H](Cc2ccc(O)cc2)NC(=O)[C@]2(C)CCC/C=C\CCC[C@](C)(NC(=O)[C@H](CC(=O)O)NC(=O)[C@H](Cc3c[nH]c4ccccc34)NC(=O)[C@H](CCC(=O)O)NC(=O)[C@H](CCC(=O)O)NC(=O)[C@H](Cc3c[nH]c4ccccc34)NC(=O)[C@@H](NC(=O)[C@H](CCSC)NC(C)=O)[C@@H](C)O)C(=O)N[C@@H](CCCCN)C(=O)N[C@@H]([C@@H](C)CC)C(=O)N[C@@H](CCC(=O)O)C(=O)N2)[C@@H](C)O)C(=O)N[C@@H](CCCCN)C(=O)N[C@@H]([C@@H](C)CC)C(=O)N[C@@H](CCC(=O)O)C(=O)N1)C(=O)N[C@@H](CCCCN)C(=O)N[C@@H](CCCCN)C(=O)N[C@@H](CO)C(N)=O (Ac-MTWEEWD[S5]KIE[S5]YT[S5]KIE[S5]LIKKS-NH2; staple (Z) 8-12, 15-19) | 1.2 | 2.6 | 1.8 | 7.7 | 3.6 | 5.3 | 1 | 0.6 | 0.05 | 61.1 | 1.4 | 1.6 | 1 | 1.1 | 3.3 | 2.2 | 2.1 | 0.5 | 0.8 |
| Ac-MTWEEWDKKIEEYTKKIEELIKKS-NH2 | 10.3 | 5.9 | 7.5 | 22.3 | 35 | 12.9 | 2.9 | 7.3 | 2.4 | 2.08 | 2.3 | 2.6 | 2.3 | 1.1 | 19 | 13 | 3.4 | 1.2 | 1.5 |
